Data: ChEMBL document CHEMBL1142894, “Preparation of 5-aryl-3-alkylthio-l,2,4-triazoles and corresponding sulfones with antiinflammatory-analgesic activity” (Bioorg Med Chem, 2007)

How the values were obtained:
Format in all cases: functional
Mus musculus [1] = assay: Antiinflammatory activity against carrageenan-induced paw edema in Swiss albino mouse assessed as swelling thickness at 100 mg/kg, po after 270 mins
Outline: (§1)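 Oral dosing in 0.5% CMC; vehicle to controls. Then carrageenan (0.5 mg/25 ll, freshly suspended in 154 mM saline) injected into the right hind paw subplantar tissue; saline into the left paw. Right-left footpad thickness difference measured by dial gauge calliper every 90 min over 6 h. Inhibition % is relative to vehicle control. n = 6; mean ± SEM.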

Mus musculus [2] = assay: Antiinflammatory activity against carrageenan-induced paw edema in Swiss albino mouse assessed as swelling thickness at 10 mg/kg, po after 270 mins; outline: as §1
Mus musculus [3] = assay: Inhibition of carrageenan-induced paw edema in Swiss albino mouse at 10 mg/kg, po after 360 mins relative to control; conditions: 6 h; outline: as §1
Mus musculus [4] = assay: Antiinflammatory activity against carrageenan-induced paw edema in Swiss albino mouse assessed as swelling thickness at 100 mg/kg, po after 360 mins; outline: as §1
Mus musculus [5] = assay: Antiinflammatory activity against carrageenan-induced paw edema in Swiss albino mouse assessed as swelling thickness at 100 mg/kg, po after 90 mins; outline: as §1
Mus musculus [6] = assay: Antiinflammatory activity against carrageenan-induced paw edema in Swiss albino mouse assessed as swelling thickness at 10 mg/kg, po after 180 mins; outline: as §1
Mus musculus [7] = assay: Inhibition of carrageenan-induced paw edema in Swiss albino mouse at 100 mg/kg, po after 270 mins relative to control; conditions: 4.5 h; outline: as §1
Mus musculus [8] = assay: Antiinflammatory activity against carrageenan-induced paw edema in Swiss albino mouse assessed as swelling thickness at 100 mg/kg, po after 180 mins; outline: as §1
Mus musculus [9] = assay: Antiinflammatory activity against carrageenan-induced paw edema in Swiss albino mouse assessed as swelling thickness at 10 mg/kg, po after 90 mins; outline: as §1
Mus musculus [10] = assay: Inhibition of carrageenan-induced paw edema in Swiss albino mouse at 10 mg/kg, po after 270 mins relative to control; conditions: 4.5 h; outline: as §1
Mus musculus [11] = assay: Inhibition of carrageenan-induced paw edema in Swiss albino mouse at 100 mg/kg, po after 180 mins relative to control; conditions: 3 h; outline: as §1
Mus musculus [12] = assay: Inhibition of carrageenan-induced paw edema in Swiss albino mouse at 100 mg/kg, po after 360 mins relative to control; conditions: 6 h; outline: as §1
Mus musculus [13] = assay: Inhibition of carrageenan-induced paw edema in Swiss albino mouse at 100 mg/kg, po after 90 mins relative to control; conditions: 1.5 h; outline: as §1
Mus musculus [14] = assay: Antiinflammatory activity against carrageenan-induced paw edema in Swiss albino mouse assessed as swelling thickness at 10 mg/kg, po after 360 mins; outline: as §1
Mus musculus [15] = assay: Inhibition of carrageenan-induced paw edema in Swiss albino mouse at 10 mg/kg, po after 180 mins relative to control; conditions: 3 h; outline: as §1
Mus musculus [16] = assay: Inhibition of carrageenan-induced paw edema in Swiss albino mouse at 10 mg/kg, po after 90 mins relative to control; conditions: 1.5 h; outline: as §1

Question: For `COc1ccc2c(c1)c(CC(=O)O)c(C)n2C(=O)c1ccc(Cl)cc1` [INDOMETHACIN], which Activity (Mus musculus [1]) is on record?
Answer: Its Activity is 36.5 10^-2mm.

Question: What about the Activity (Mus musculus [2]) of the same molecule?
Answer: Its Activity is 37.5 10^-2mm.

Question: What about the inhibition in vivo at 10 mg/kg (Mus musculus [3]) of the same molecule?
Answer: Its inhibition in vivo at 10 mg/kg is 44.2%.

Question: What about the Activity (Mus musculus [4]) of the same molecule?
Answer: Its Activity is 39.7 10^-2mm.

Question: And the Activity (Mus musculus [5])?
Answer: The Activity was 31.9 10^-2mm.

Question: What about the Activity (Mus musculus [6]) of the same molecule?
Answer: The Activity was 39.1 10^-2mm.

Question: And the inhibition in vivo at 100 mg/kg (Mus musculus [7])?
Answer: The inhibition in vivo at 100 mg/kg was 37.9%.

Question: And the Activity (Mus musculus [8])?
Answer: Its Activity is 34.8 10^-2mm.

Question: And the Activity (Mus musculus [9])?
Answer: The Activity was 34.5 10^-2mm.

Question: And the inhibition in vivo at 10 mg/kg (Mus musculus [10])?
Answer: Its inhibition in vivo at 10 mg/kg is 42.1%.

Question: And the inhibition in vivo at 100 mg/kg (Mus musculus [11])?
Answer: The inhibition in vivo at 100 mg/kg was 32.4%.

Question: What about the inhibition in vivo at 100 mg/kg (Mus musculus [12]) of the same molecule?
Answer: The inhibition in vivo at 100 mg/kg was 42.3%.

Question: What about the inhibition in vivo at 100 mg/kg (Mus musculus [13]) of the same molecule?
Answer: The inhibition in vivo at 100 mg/kg was 28.8%.

Question: And the Activity (Mus musculus [14])?
Answer: The Activity was 40.2 10^-2mm.

Question: What about the inhibition in vivo at 10 mg/kg (Mus musculus [15]) of the same molecule?
Answer: The inhibition in vivo at 10 mg/kg was 34.2%.

Question: And the inhibition in vivo at 10 mg/kg (Mus musculus [16])?
Answer: The inhibition in vivo at 10 mg/kg was 35.2%.
